Paper PMC2787711 (Biochimica et biophysica acta, 2009)
“Also recorded” adds a separate entry of the source.

Experiments:
malaria = conditions: cited from earlier work
avian malaria = conditions: cited from earlier work
bovine bc1 complex = bovine bc1 complex (Bos taurus, UniProt P00157+P13272); test: Ubiquinol-cytochrome c reductase activity of purified bc1 complex; type: biochemical; conditions: for Selectivity Coefficient (comparison in words): IC50 bovine enzyme divided by IC50 yeast enzyme, Fig. 5
Procedure, shortened: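 Bovine heart bc1 complex, 2.5 nM, in phosphate pH 7.0 buffer with sucrose, EDTA, azide, KCN, dodecylmaltoside and 40 µM cytochrome c at 23 °C. Enzyme preincubated 1 min with increasing test compound; started with decylbenzoquinol; cytochrome c reduction read at 550 vs 539 nm. Duplicates averaged. IC50 taken from titration curves; Selectivity Coefficient = bovine IC50 / yeast IC50.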

[1] = cited from earlier work
[2] = target: center P of the yeast cytochrome bc1 complex (Saccharomyces cerevisiae, UniProt P00163+P08067); test: Pre-steady-state oxidant-induced reduction of cytochrome b through center P; type: biochemical; conditions: 2 µM inhibitor, bc1 complex pre-reduced with quinol, 3 µM antimycin
Procedure, shortened: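 Then 3 µM antimycin and 2 µM test compound added, 1 min further. Rapid-mixed with 3 µM cytochrome c; stopped-flow rapid-scanning spectroscopy at 24 °C. Absorbance change at 562 and 578 nm extracted; 12–19 data sets averaged.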

[3] = target: center N of the yeast cytochrome bc1 complex (Saccharomyces cerevisiae, UniProt P00163+P08067); test: Pre-steady-state reduction of cytochrome b through center N; type: biochemical; conditions: 2 µM NQ1, 3 µM stigmatellin, oxidized bc1 complex
Procedure, shortened: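 Stopped-flow rapid scanning at 24 °C: 1 µM oxidized yeast bc1 complex with 3 µM stigmatellin, with or without 2 µM test compound. Rapid-mixed with 30 µM 2,3-dimethoxy-5-methyl-6-decyl-1,4-benzoquinol. Cytochrome b reduction followed as absorbance time course at 562 and 578 nm; 12–19 data sets averaged.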

| SMILES | Selectivity Coefficient (comparison in words) (bovine bc1 complex) | inhibition of oxidant-induced reduction of cytochrome b through center P [2] | further results |
| --- | --- | --- | --- |
| CCCCCCC(C)CC1=C(O)C(=O)c2ccccc2C1=O (centres unmarked) [S-10576] | greatest selectivity |  | efficacy in humans (malaria): ineffective; efficacy against avian malaria (avian malaria): effective; Selectivity Coefficient relative to that of atovaquone (bovine bc1 complex; Selectivity Coefficient = IC50 bovine enzyme divided by IC50 yeast enzyme): ~10 fold; metabolism and excretion in vivo [1]: terminal two carbons of the side chain are modified by oxidation and the resulting more water soluble compound is rapidly excreted |
| O=C1C(O)=C([C@H]2CC[C@H](c3ccc(Cl)cc3)CC2)C(=O)c2ccccc21 [atovaquone, 2-[trans-4-(4’-chlorophenyl)cyclohexyl]-3-hydroxy-1,4-hydroxynaphthoquinone, reference compound] |  | greatly inhibited |  |
| CCCCCCC(C)CC1=C(O)C(=O)c2c(C)cccc2C1=O (centres unmarked) [NQ2, 2-OH-3-(2-Me-octyl)-8-Me-naphthoquinone] | higher selectivity than atovaquone |  |  |
| Cc1cccc2c1C(=O)C(O)=C(CC(C)CCCCCC(F)(F)F)C2=O (centres unmarked) [NQ3, 2-OH-3-(2-Me-trifluorooctyl)-8-Me-naphthoquinone] | higher selectivity than atovaquone |  |  |
| CC(CCCCCC(F)(F)F)CC1=C(O)C(=O)c2ccccc2C1=O (centres unmarked) [NQ1, 2-OH-3-(2-Me-trifluorooctyl)-naphthoquinone] | higher selectivity than atovaquone | completely inhibited | effect on cytochrome b reduction through center N [3]: no effect; also recorded: identical, superimposed kinetic traces in the presence and absence |
